Publication PMC12398596 (Nature Communications, 2025)

Tests used:
BV2 cells [1] = assay: Colocalization of P2CSKn-pretreated sFITC-Aβ42 with LysoTracker Red in BV2 cells; assay type: cell-based, mouse; conditions: chloroquine 10 μM, 1 h pretreatment
BV2 cells [2] = assay: Degradation of FITC-Aβ42 forms in BV2 cells; assay type: cell-based, mouse; conditions: for degradation of intracellular FITC-Aβ42: 0.5 μM FITC-Aβ42 forms, 180 min then washed
Marco mRNA in BV2 cells = assay: Marco mRNA in BV2 cells, rt-qPCR; assay type: cell-based, mouse; conditions: for expression of Marco mRNA, TLR agonists (in words): LPS 1.0 μg/mL, Pam2CSK4 1.0 μM, flagellin 200 nM
Msr1 mRNA in BV2 cells = assay: Msr1 mRNA in BV2 cells, rt-qPCR; assay type: cell-based, mouse; conditions: for expression of Msr1 mRNA, TLR agonists (in words): LPS 1.0 μg/mL, Pam2CSK4 1.0 μM, zymosan A 50 μg/mL, flagellin 200 nM
fFITC-Aβ42 = assay: LSCM re-assembly of fFITC-Aβ42 plaques; assay type: biochemical; conditions: fFITC-Aβ42 5.0 μM, compound 25 μM, PBS
fAβ42 [3] = target: T1, fAβ42 (Homo sapiens, UniProt P05067); assay: PICUP-Western blot of fAβ42, antibody 4G8; assay type: biochemical; conditions: fAβ42 20 μM, 37 °C, P2CSKn result at 0.5 eq. (10 μM)
sAβ42 [4] = assay: Dynamic light scattering, sAβ42 with compounds; assay type: physicochemical; conditions: PBS; for shift of sAβ42 particle size to single range around 100 nm: sAβ42 + compound
Aβ plaque [5] = assay: Local cortex injection, Aβ by antibody OC, APP/PS1 mice; assay type: in vivo, APP/PS1 transgenic mice; conditions: 13-month-old APP/PS1, cortex, 100 μM 300 nL, 5 d, mean ± SD
Method in brief: (§1)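 13-month APP/PS1 mice (C57BL/6 background) under sodium pentobarbital (50 mg/kg) received a unilateral stereotaxic cortical injection (AP +1.0, ML ±1.0, DV −1.0) of compound or reference (100 μM, 300 nL saline, with Hoechst 33342) at 50 nL/min. Perfusion-fixed (PBS, 4% PFA) at 2 or 5 days and sections immunostained. Ratio = signal at injection zone (>80% max dye) over adjacent zone (>200 μm away, <10% dye); 50 μm around needle track excluded.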

Mrc1 mRNA in BV2 cells = assay: Mrc1 mRNA in BV2 cells, rt-qPCR; assay type: cell-based, mouse; conditions: for expression of Mrc1 mRNA, TLR agonists (in words): LPS 1.0 μg/mL, Pam3CSK4 1.0 μM, Pam2CSK4 1.0 μM, zymosan A 50 μg/mL
sAβ42 [6] = assay: Tyndall effect of sAβ42 with compounds; assay type: physicochemical; conditions: PBS; for Tyndall effect of sAβ42 on addition of compound: imaged immediately after mixing; for Tyndall effect of compound itself (self-aggregation): compound alone
NLRP3 = NLRP3 protein in BV2 cells, Western blot; assay type: cell-based, mouse; conditions: 1.0 μM, 12 h
MARCO = MARCO protein in BV2 cells, Western blot; assay type: cell-based, mouse; conditions: P2CSKn or Pam2CSK4 1.0 μM, 12 h
MSR1 = MSR1 protein in BV2 cells, Western blot; assay type: cell-based, mouse; conditions: P2CSKn or Pam2CSK4 1.0 μM, 12 h
BV2 cells [7] = assay: Phagocytosis of fFITC-Aβ42 in BV2 cells, flow cytometry; assay type: cell-based, mouse; conditions: fFITC-Aβ42 0.5 μM, 8 eq., 180 min, mean ± SD, n = 3
BV2 cells [8] = assay: Treat & wash phagocytosis of fFITC-Aβ42 in BV2 cells; assay type: cell-based, mouse
Iba1 = assay: Local cortex injection, Iba1, APP/PS1 mice; assay type: in vivo, APP/PS1 transgenic mice; conditions: 13-month-old APP/PS1, cortex, 100 μM 300 nL, 5 d, mean ± SD
Method in brief: as §1

BV2 cells [9] = assay: Normal vs treat & wash phagocytosis of sFITC-Aβ42 in BV2 cells; assay type: cell-based, mouse; conditions: mean ± SD, n = 3
Aβ plaque [10] = assay: Local cortex injection, Aβ plaque by Thioflavin S, APP/PS1 mice; assay type: in vivo, APP/PS1 transgenic mice; conditions: 13-month-old APP/PS1, cortex, 100 μM 300 nL, 5 d, mean ± SD
Method in brief: as §1

BV2 cells [11] = assay: Phagocytosis of sFITC-Aβ42 in BV2 cells, flow cytometry; assay type: cell-based, mouse; conditions: sFITC-Aβ42 0.5 μM, 2 eq., 180 min, mean ± SD, n = 3
Aβ plaque [12] = assay: Local hippocampus injection, Aβ plaque by Thioflavin S, APP/PS1 mice; assay type: in vivo, APP/PS1 transgenic mice; conditions: 9-month-old APP/PS1, hippocampus, 100 μM 300 nL, 5 d, mean ± SD
Method in brief: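 APP/PS1 mice (9 or 16 months) under pentobarbital (50 mg/kg) received stereotaxic injections of test compound (100 μM, 300 nL saline, with Alexa Fluor 594) into right dorsal hippocampus (AP −2.2, ML +1.5, DV −1.9 mm) and reference into left. Meloxicam 5.0 mg/kg s.c. given pre-surgery and every 12 h for 3 days. Perfusion-fixed at 5 or 10 days, DAPI-counterstained. INJ/ADJ ratios compared between hemispheres.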

BV2 cells [13] = assay: RNA-seq of BV2 cells; assay type: cell-based, mouse
fAβ42 [14] = target: T1, fAβ42; assay: Dynamic light scattering, fAβ42 with P2CSKn, time-dependent; assay type: physicochemical
BV2 cells [15] = assay: Phagocytosis of fluorescent microsphere in BV2 cells, flow cytometry; assay type: cell-based, mouse; conditions: fAβ42 0.5 μM
caspase-3 = assay: Cleaved caspase-3 in BV2 cells, Western blot; assay type: cell-based, mouse; conditions: sAβ42, fAβ42 0.5 μM; hPAβ42 1.0 μM P2CSKn + 0.5 μM sAβ42; 12 h
TLR2, BV2 cells = assay: Phagocytosis of FITC-Aβ42 forms in TLR2-WT; assay type: cell-based, mouse; conditions: 0.5 μM, 30 min; for uptake in TLR2-knockdown BV2 cells: TLR2-siRNA; for uptake in BV2-NC cells: null-siRNA control
fAβ42 [16] = target: T1, fAβ42; assay: ThT fluorescence kinetics of preformed fAβ42; assay type: biochemical; conditions: sAβ42 10 μM, 37 °C
primary microglia = assay: Phagocytosis of sFITC-Aβ42 in primary microglia, flow cytometry; assay type: cell-based, mouse
TLR2 = assay: Cellular colocalization of FITC-Aβ42/RhoB-P2CSKn/TLR2, LSCM; assay type: cell-based, mouse; conditions: RhoB-P2CSKn 1.0 μM, sFITC-Aβ42 0.5 μM, 1 h
[17] = 1.0 μM, 12 h, in the absence or presence of Aβ42 species
[18] = equimolar P2CSKn + fAβ42 (20 μM), whole sample, initial
[19] = fAβ42 only 20 μM, whole sample, 18.5 h
[20] = fAβ42 only 20 μM, whole sample, initial
[21] = fAβ42 only, supernatant, 18.5 h

CCN(CC)CCCC(C)Nc1ccnc2cc(Cl)ccc12 (stereo not shown) [chloroquine]
lysosome amount and level of phagocytosis of hybrid aggregates (BV2 cells [1]): significantly reduced
degradation of intracellular FITC-Aβ42, effect of inhibitor (BV2 cells [2]; chloroquine pretreatment 10 μM, 1 h): almost completely abolished

Flagellin
expression of Marco mRNA, TLR agonists (in words) (Marco mRNA in BV2 cells): failed to upregulate
expression of Msr1 mRNA, TLR agonists (in words) (Msr1 mRNA in BV2 cells): failed to upregulate

KLVFFn
co-location with / reshaping of FITC-Aβ42 plaque (fFITC-Aβ42): did not occur
oligomer alteration in fAβ42 (fAβ42 [3]): not observed
shift of sAβ42 particle size to single range around 100 nm (sAβ42 [4]): did not occur

Pam2CSK4
co-location with / reshaping of FITC-Aβ42 plaque (fFITC-Aβ42): did not occur
INJ/ADJ OC (Aβ plaque [5]): 1.05 ± 0.28
oligomer alteration in fAβ42 (fAβ42 [3]): not observed
mRNA of Marco (in words) (Marco mRNA in BV2 cells; [17]): upregulated
expression of Marco mRNA, TLR agonists (in words) (Marco mRNA in BV2 cells): upregulated
expression of Mrc1 mRNA, TLR agonists (in words) (Mrc1 mRNA in BV2 cells): significantly attenuated
Tyndall effect of sAβ42 on addition of compound (sAβ42 [6]): much less activity than P2CSKn
shift of sAβ42 particle size to single range around 100 nm (sAβ42 [4]): did not occur
protein level of NLRP3 (in words) (NLRP3): increased
protein level of MARCO (in words) (MARCO): significant increase
mRNA of Msr1 (in words) (Msr1 mRNA in BV2 cells; [17]): upregulated
expression of Msr1 mRNA, TLR agonists (in words) (Msr1 mRNA in BV2 cells): substantially upregulated
protein level of MSR1 (in words) (MSR1): significant increase
MFI180 (BV2 cells [7]): 24286 ± 520
count180 (cells internalized FITC-Aβ42) (BV2 cells [7]): 89.2 ± 0.3%
phagocytosis of fFITC-Aβ42, treat & wash (BV2 cells [8]; 1.0 μM 6 h, washed, fFITC-Aβ42 0.5 μM 12 h, mean ± SD, n = 3): 43.8 ± 4.1%
increase in phagocytosis of fFITC-Aβ42, treat & wash (BV2 cells [8]; versus untreated fFITC-Aβ42): about 26%
INJ/ADJ Iba1 (Iba1): 5.79 ± 1.71
phagocytosis of sFITC-Aβ42, treat & wash group (BV2 cells [9]; compound 1.0 μM 6 h, washed, sFITC-Aβ42 0.5 μM 12 h): 24.0 ± 2.3%
phagocytosis of sFITC-Aβ42, normal group (BV2 cells [9]; sFITC-Aβ42 0.5 μM pretreated with compound 1.0 μM 30 min, 12 h): 49.3 ± 4.1%
INJ/ADJ TS (Aβ plaque [10]): 0.85 ± 0.11
MFI180 (BV2 cells [11]): 18911 ± 310

Pam2KTK4-ahx-KLVFF-nal [P2KTKn]
Tyndall effect of sAβ42 on addition of compound (sAβ42 [6]): didn’t facilitate that of sAβ42
Tyndall effect of compound itself (self-aggregation) (sAβ42 [6]): significant Tyndall effect

Pam3CSK4
expression of Mrc1 mRNA, TLR agonists (in words) (Mrc1 mRNA in BV2 cells): significantly attenuated

Pam3CSK4-ahx-KLVFF-nal [P3CSKn]
Tyndall effect of sAβ42 on addition of compound (sAβ42 [6]): didn’t facilitate that of sAβ42
Tyndall effect of compound itself (self-aggregation) (sAβ42 [6]): significant Tyndall effect

Pam-KCKSKVFLKFK-ahx-nal [RP]
INJ/ADJ TS (Aβ plaque [12]): 1.12 ± 1.04

Zymosan A
expression of Mrc1 mRNA, TLR agonists (in words) (Mrc1 mRNA in BV2 cells): significantly attenuated
expression of Msr1 mRNA, TLR agonists (in words) (Msr1 mRNA in BV2 cells): substantially upregulated

fAβ42: pre-formed fibrillar Aβ42
expression of Marco mRNA (in words) (Marco mRNA in BV2 cells; fAβ42 0.5 μM, after 60 min): significantly suppressed
phagosome-related genes, RNA-seq (BV2 cells [13]; fAβ42 0.5 μM, BV2, 12 h): significantly donwregulated
–log2(FC) of Msr1, Marco and Mrc1 (BV2 cells [13]; fAβ42 0.5 μM, BV2, 12 h): > 1
Tlr2, Tlr4 or Tlr5 expression (BV2 cells [13]; fAβ42 treatment, RNA-seq): not significantly affected
hydrodynamic diameter, bimodal range (fAβ42 [14]; equimolar P2CSKn + fAβ42 (20 μM), whole sample, 0.5 h): 40–900 nm
hydrodynamic diameter, population 2 (fAβ42 [14]; [18]): ~700 nm
hydrodynamic diameter, population 3 (fAβ42 [14]; [18]): ~9000 nm
hydrodynamic diameter, population 1 (fAβ42 [14]; [19]): around 16 nm
hydrodynamic diameter, population 2 (fAβ42 [14]; [19]): ~136 nm
hydrodynamic diameter, population 3 (dominant) (fAβ42 [14]; [19]): ~6000 nm
hydrodynamic diameter, population 1 (fAβ42 [14]; [20]): about 40 nm
hydrodynamic diameter, population 2 (fAβ42 [14]; [20]): ~700 nm
hydrodynamic diameter, population 3 (fAβ42 [14]; [20]): ~6000 nm
hydrodynamic diameter, species 1 (fAβ42 [14]; [21]): around 107 nm
hydrodynamic diameter, species 2 (fAβ42 [14]; [21]): ~717 nm
hydrodynamic diameter, monomodal range (fAβ42 [14]; fAβ42 only, supernatant, until 4.5 h): 40–85 nm
expression of Mrc1 mRNA (in words) (Mrc1 mRNA in BV2 cells; fAβ42 0.5 μM, after 30 min): significantly suppressed
expression of Msr1 mRNA (in words) (Msr1 mRNA in BV2 cells; fAβ42 0.5 μM, after 30 min): significantly suppressed
uptake of fluorescent microsphere (in words) (BV2 cells [15]): time-dependently decreased
apoptosis of BV2 cells, cleaved caspase-3 (caspase-3): significant apoptosis

fFITC-Aβ42: pre-formed fibrillar FITC-Aβ42
degradation of intracellular FITC-Aβ42 (BV2 cells [2]): efficiently degraded
uptake in TLR2-knockdown BV2 cells (TLR2, BV2 cells): 12.8%
uptake in BV2-NC cells (TLR2, BV2 cells): ~ 39.2%

sAβ42: soluble Aβ42
lag time of β-sheet formation (fAβ42 [16]): 6.5 h
hydrodynamic diameter, peak 1 (sAβ42 [4]; sAβ42 alone): around 3 nm
hydrodynamic diameter, peak 2 (sAβ42 [4]; sAβ42 alone): ~12 nm
apoptosis of BV2 cells, cleaved caspase-3 (caspase-3): significant apoptosis

sFITC-Aβ42: soluble FITC-labeled Aβ42
degradation of intracellular FITC-Aβ42 (BV2 cells [2]): efficiently degraded
uptake in TLR2-knockdown BV2 cells (TLR2, BV2 cells): 12.6%
uptake in BV2-NC cells (TLR2, BV2 cells): ~ 27.3%
cell population with engulfed sFITC-Aβ42 (primary microglia; sFITC-Aβ42 0.5 μM alone, within about 360 min): ~ 40%
intracellular accumulation of FITC-Aβ42 (primary microglia; sFITC-Aβ42 0.5 μM ± P2CSKn 1.0 μM): extremely low
co-localization of TLR2 with RhoB-P2CSKn and FITC-Aβ42 (TLR2): rarely observed
